Measured values reported in ChEMBL document CHEMBL2086353, “Design, synthesis and structure-activity relationship of novel inhibitors against H5N1 hemagglutinin-mediated membrane fusion” (Eur J Med Chem, 2012).
Active and inactive are the calls of the source. The calls are words filed in the database; no cut-off is given here.

Columns and labels:
[1] = Inhibition of Influenza A virus (A/Anhui/1/2005(H5N1)) hemagglutininin-mediated membrane fusion assessed as inhibition of H5N1 pesudovirus infection of MDCK cells using A/Anhui/1/2005(H5N1) hemagglutinin plasmid and NA plasmid from N1 subtype strain A/Thailand/Kan353/ 2004 infected in 293T cells by luciferase reporter gene assay; type: cell-based
Procedure, shortened: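 MDCK target cells grown in DMEM with glutamine and 10% FCS. Compound at indicated concentrations preincubated with H5N1 HA/NA-pseudotyped luciferase-reporter particles (1 ng p24/well) for 30 min at 37 °C. Mixture then added to cells for 48 h. Cells PBS-washed and lysed, and luciferase activity read on a luminometer.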

MDCK = experiment: Inhibition of Vesicular stomatitis virus G hemagglutininin-mediated membrane fusion assessed as inhibition of […] infection of MDCK cells by luciferase reporter gene assay; type: cell-based
Procedure, shortened: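 Specificity control: VSV-G-pseudotyped luciferase-reporter particles replace the H5N1 pseudovirus. Compound preincubated with particles (1 ng p24/well) for 30 min at 37 °C, then added to MDCK cells (DMEM, 10% FCS) for 48 h. Lysate luciferase read on a luminometer.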

Influenza A virus = experiment: Antiviral activity against Influenza A virus (A/Thailand/Kan353/2004(H5N1)) assessed as inhibition of viral infection; type: functional, organism-based

Structure (SMILES) | IC50 [1] [µM] | inhibition (MDCK) | IC50 (Influenza A virus) [µM]
O=C(NCc1ccncc1)c1cc(F)cc(C(F)(F)F)c1 | 0.56 | inactive | –
O=C(OCCN1CCCCC1)c1cc(F)cc(C(F)(F)F)c1 | 61.2 | – | –
O=C(NCCc1cccs1)c1cncc(Cl)c1 | 9.2 | – | –
O=S(=O)(NCCN1CCCCC1)c1cccc(C(F)(F)F)c1 | 54.9 | – | –
O=C(NCCN1CCCCC1)c1cc(C(F)(F)F)cc(C(F)(F)F)c1 | 2.51 | – | –
O=C(NC1CCCCC1)c1cccc(C(F)(F)F)c1 | 7.8 | – | –
O=C(NCCc1cccs1)c1cncc(Br)c1 | 7.61 | – | –
O=C(NCCc1cccs1)c1cccc(C(F)(F)F)c1 | 4.33 | – | –
O=C(NCCc1ccccc1)c1cc(C(F)(F)F)cc(C(F)(F)F)c1 | 2.47 | – | –
CC(NC(=O)c1cc(F)cc(C(F)(F)F)c1)c1ccc2ccccc2c1 (stereo unspecified) | 49 | – | –
O=C(NCCc1cccs1)c1cc(C(F)(F)F)cc(C(F)(F)F)c1 | 2.44 | – | –
O=C(NCCN1CCCCC1)c1cc(F)cc(C(F)(F)F)c1 | 0.37 | – | 27
O=C(NCCOC(=O)c1cc(F)cc(C(F)(F)F)c1)c1cc(F)cc(C(F)(F)F)c1 | 60 | – | –
O=C(NCCN1CCOCC1)c1cc(F)cc(C(F)(F)F)c1 | 1.22 | – | –
O=C(NCCN1CCCCC1)c1cncc(Cl)c1 | 6.25 | – | –
O=C(NCCc1ccccc1)c1cccc(C(F)(F)F)c1 | 80 | – | –
O=C(NCCN1CCCC1)c1cc(F)cc(C(F)(F)F)c1 | 0.38 | inactive | –
CN1CCN(CCCNC(=O)c2cc(F)cc(C(F)(F)F)c2)CC1 | 84.3 | – | –
O=C(NCCN1CCOCC1)c1cc(C(F)(F)F)cc(C(F)(F)F)c1 | 9.89 | – | –
O=C(NCCN1CCCC1)c1cc(C(F)(F)F)cc(C(F)(F)F)c1 | 1.71 | – | –
O=C(NCCc1ccccc1)c1cc(F)cc(C(F)(F)F)c1 | 0.33 | – | –
O=C(NCCN1CCCC1)c1cc(O)c(O)cc1O | 41.5 | – | –
CN1CCN(CCCNC(=O)c2cc(C(F)(F)F)cc(C(F)(F)F)c2)CC1 | 66.6 | – | –
O=C(NCCN1CCCCC1)c1cncc(Br)c1 | 5.13 | – | –
O=C(NCCc1cccs1)c1cc(F)cc(C(F)(F)F)c1 | 0.22 | inactive | –
O=C(NCc1cccnc1)c1cc(C(F)(F)F)cc(C(F)(F)F)c1 | 2.46 | – | –
CC(NC(=O)c1cc(C(F)(F)F)cc(C(F)(F)F)c1)c1ccc2ccccc2c1 (stereo unspecified) | 40.8 | – | –
